Where two headings read alike, the source gives them in different places. No end group written: not given here.

The values that follow come from paper PMC2857556 (Cytoskeleton (Hoboken, N.J.), 2010).

The subject of one series is G-actin. As to the kind of experiment: Interaction of WH2 peptides with G-actin. Format: binding.
Series [1] concerns F-actin. As to the kind of experiment: F-actin co-sedimentation. The note with it: co-sedimentation assays, data not shown. The series is classed as binding.
The test system of another series is actin. As to the kind of experiment: Steady state actin critical concentration. Format: biochemical. The note with it: for steady state critical concentration for actin assembly (Cc): saturating Srv2 or WH2 peptide, actin alone Cc = 0.21.
Series [2] has as its target Rabbit skeletal muscle actin, monomeric (G-actin) (rabbit) (UniProt P68135). As to the kind of experiment: inhibition of nucleotide exchange on actin.
For series [3] the target is unchanged. As to the kind of experiment: inhibition of nucleotide exchange on actin. This is another data set of the same source.
Series [4] deals with Cof1-bound ADP-actin monomers. Briefly: Nucleotide exchange on Cof1-bound ADP-actin monomers. Format: biochemical, rabbit. The procedure, abridged:
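Rabbit muscle ADP-actin (2 μM) was kept in G-buffer without ATP (10 mM Tris pH 7.5, 0.2 mM CaCl2, 0.2 mM DTT). It was mixed with 20 mM Tris pH 8.0, 50 mM NaCl, alone or containing Cof1 and/or varying full-length Srv2 (yeast profilin from E. coli where used), then added to ε-ATP. The fluorescence rise at 350/410 nm was monitored for at least 600 s.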

The test system of series [5] is F-actin. As to the kind of experiment: Pi release assay of steady state actin filament turnover in the presence of Cof1. The note with it: 8 μM actin, 25°C. Format: biochemical, rabbit. Summed up:
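Cof1 and full-length Srv2 were premixed with 2 mM MgCl2, 0.5 mM ATP, 50 mM KCl, 0.2 mM MESG and 0.1 units PNP. Rabbit muscle actin monomers were added to start polymerization. Once the reaction reached steady state, Pi release was read for 15 min. After path-length correction, steady-state slopes were obtained by linear fit.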

The nature of series [6]: Fluorescence-monitored urea denaturation. Format: physicochemical. Summed up: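 Full-length 6xHis-tagged wild type and mutant Srv2 were expressed in E. coli BL21-RP (DE3), purified by IMAC then Superose 6 gel filtration in 20 mM Tris pH 8.0, 50 mM NaCl, 1 mM DTT, and stored at -80°C. Unfolding was followed by fluorescence as a function of urea concentration, with fluorescence normalized.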

The next series relates to NBD-labeled G-actin. The note with it: ref Mattila et al., 2004; cited from earlier work.

With “WH2 peptide: 6xHis-tagged WH2 domain of S. cerevisiae Srv2, a.a. 295-349, purified from E. coli (TPATSSDANKGGIGAVFAELNQGENITKGLKKVDKSQQTHKNPELRQSSTVSSTG; also: 6xHis tag, end not given here)”, the “interaction with G-actin (in words)” value with G-actin is on record as “both WH2 peptides interacted with G-actin”. Besides, the “binding affinity for F-actin (in words)” value in the series on F-actin [1] was “Neither WH2 peptide showed any detectable binding affinity for F-actin”. Also, in the series with actin (actin + WH2 versus actin alone), the “effect on steady state critical concentration (in words)” value is given as “did not alter the steady state critical concentration for actin assembly”. Besides, the “steady state critical concentration for actin assembly (Cc)” value in the series with actin (data not shown) was 0.26 µM.
Regarding “306-349: WH2 domain-containing peptide of Srv2, a.a. 306-349 (GIGAVFAELNQGENITKGLKKVDKSQQTHKNPELRQSSTVSSTG; UniProt P17555 306-349, looked up, fragment)”, the “interaction with G-actin (in words)” value in the series with G-actin is given as “both WH2 peptides interacted with G-actin”. Besides, in the series on F-actin [1], the “binding affinity for F-actin (in words)” value was “Neither WH2 peptide showed any detectable binding affinity for F-actin”.
Usually Kd stands for the constant that tells how readily two partners part at equilibrium. For “Srv2/CAP WH2 peptide (a.a. 295-349), wild type (from UniProt P17555 295-349) (domain or fragment)”, the Kd in series [2] was 1400 nM; in [3] it was 1500 nM.
With “Srv2-WT: full-length 6xHis-tagged wild type yeast Srv2/CAP protein purified from E. coli”, the “Srv2 concentration of peak effect on nucleotide exchange rate” value in series [4] (2 μM ADP-G-actin, 5 μM Cof1, 25°C (Fig. 7A)) was in the range of 300 to 400 nM. Moreover, the “effect on actin turnover (Pi release) (in words)” value in the series with F-actin [5] (4 μM Cof1, 0-500 nM protein) is given as “increased the rate of turnover in a concentration-dependent manner”. In the series with F-actin [5] (4 μM Cof1, Srv2 0-500 nM, 360 nm (Fig. 8A)), the “rate increase of actin turnover (Pi release), peak” value turned out to be 4 fold. Further, in series [6], the “folding / stability by urea denaturation (in words)” value was “folded correctly” and the “urea concentration of unfolding” value is given as ~ 5 M urea. Further, in the series on actin (data not shown), the “steady state critical concentration for actin assembly (Cc)” value came out at 2.4 µM. In addition, the “increase of critical concentration versus actin alone” value with actin (versus actin alone, data not shown) worked out at 10 fold.

B1: fragment of Srv2/CAP containing the WH2 domain (a.a. 253-373): purified fragment of Srv2/CAP from an earlier study (Mattila et al., 2004) (protein, UniProt P17555 253-373, looked up, fragment)
chain: MAQSTKNTGATSSPSPASATAAPAPPPPPPAPPASVFEISNDTPATSSDANKGGIGAVFAELNQGENITKGLKKVDKSQQTHKNPELRQSSTVSSTGSKSGPPPRPKKPSTLKTKRPPRKE
Turning to B1, the “binding affinity for NBD-labeled G-actin (in words)” value in the series with NBD-labeled G-actin was “no detectable binding affinity for NBD-labeled G-actin”.

B2: profilin: Yeast profilin (Pfy1) purified from E. coli (protein, UniProt P07274 1-126, looked up)
Profilin: MSWQAYTDNLIGTGKVDKAVIYSRAGDAVWATSGGLSLQPNEIGEIVQGFDNPAGLQSNGLHIQGQKFMLLRADDRSIYGRHDAEGVVCVRTKQTVIIAHYPPTVQAGEATKIVEQLADYLIGVQY
Regarding B2, the “effect on nucleotide exchange on Cof1-bound ADP-actin, protein alone (in words)” value in series [4] (2 μM ADP-G-actin, 5 μM Cof1, 50 μM ε-ATP, 25°C) is listed as “no detectable activity”. In addition, the “effect of profilin on Srv2-WT promotion of nucleotide exchange (in words)” value in [4] (5 μM yeast profilin with 400 nM full-length Srv2-WT, 5 μM Cof1 (Fig. 7F)) is “does not enhance Srv2’s effects”.
